These compounds were tested on Rattus norvegicus (assay: Percent reduction in joint damage as compared to the control at 25 mg/Kg).
Assay type: functional
Procedure, shortened: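 Rat iodoacetate osteoarthritis model; groups of 15 animals dosed orally BID (~every 12 h) for 7 days at 25 mg/kg or vehicle (2.5 mL/kg). Sacrifice on day 22; left joint disarticulated, fixed in 10% formalin 24–48 h, tibial cartilage surface imaged by image analysis. Joint damage expressed as % reduction versus vehicle; significance at P < 0.05.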

Structure (SMILES) | Reduction
COC[C@H](C)Nc1nccc(-c2c(-c3ccc(F)cc3)c(=O)n3n2CC2(C3)OCCO2)n1 | 17%
C[C@H](Nc1nccc(-c2c(-c3ccc(F)cc3)c(=O)n3n2CC2(C3)OCCO2)n1)c1ccccc1 | 27%
C[C@H](Nc1nccc(-c2c(-c3ccc(F)cc3)c(=O)n3n2CC2(C3)OCCO2)n1)C(C)(C)O | 18%
COCC(C)Nc1nccc(-c2c(-c3ccc(F)cc3)c(=O)n3n2CC(OC)C3)n1 (racemic) | 28%

These compounds were tested on THP-1 (assay: inhibitory potency against human Tumor necrosis factor, alpha production in THP-1cells).
Assay type: functional, cell-based
Procedure, shortened: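 Human monocytic THP-1 cells (2.0 × 10^5/well), duplicate cultures, preincubated 15 min with or without inhibitor over a concentration range, then stimulated with LPS (2 μg/mL). TNF-α released measured by ELISA 4 h after stimulation; cell viability after the 4 h incubation checked by MTS assay.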

Structure (SMILES) | IC50
Cc1ccccc1CNc1nccc(-c2c(-c3ccc(F)cc3)c(=O)n3n2CC2(C3)OCCO2)n1 | 19 nM
O=c1c(-c2ccc(F)cc2)c(-c2ccnc(NCc3ccccc3C(F)(F)F)n2)n2n1CC1(C2)OCCO1 | 17 nM
O=c1c(-c2ccc(F)cc2)c(-c2ccnc(Oc3ccccc3)n2)n2n1CC(N1CCCC1)C2 (stereo not drawn) | 327 nM
COC[C@H](C)Nc1nccc(-c2c(-c3ccc(F)cc3)c(=O)n3n2CC2(C3)OCCO2)n1 | 36 nM
CN(C)C1Cn2c(-c3ccnc(Oc4ccccc4)n3)c(-c3ccc(F)cc3)c(=O)n2C1 (stereo not drawn) | 177 nM
O=c1c(-c2ccc(F)cc2)c(-c2ccnc(NCc3cccc(C(F)(F)F)c3)n2)n2n1CC1(C2)OCCO1 | 197 nM
C[C@@H](Nc1nccc(-c2c(-c3ccc(F)cc3)c(=O)n3n2CC(O)C3)n1)c1ccccc1 (stereo partly drawn) | 5 nM
O=c1c(-c2ccc(F)cc2)c(-c2ccnc(NCc3ccccc3)n2)n2n1CC1(C2)OCCO1 | 11 nM
O=c1c(-c2ccc(F)cc2)c(-c2ccnc(Oc3ccccc3)n2)n2n1CC(N1CCOCC1)C2 (stereo not drawn) | 313 nM
O=c1c(-c2ccc(F)cc2)c(-c2ccnc(NCc3ccccc3)n2)n2n1CC1(C2)OCCCO1 | 31 nM
O=c1c(-c2ccc(F)cc2)c(-c2ccnc(NCc3ccc(F)cc3)n2)n2n1CC1(C2)OCCCO1 | 630 nM
O=c1c(-c2ccc(F)cc2)c(-c2ccnc(Oc3ccccc3)n2)n2n1CC1(C2)OCCO1 | 38 nM
C[C@H](Nc1nccc(-c2c(-c3ccc(F)cc3)c(=O)n3n2CC2(C3)OCCO2)n1)c1ccccc1 | 2 nM
O=c1c(-c2ccc(F)cc2)c(-c2ccnc(NCc3ccc(C(F)(F)F)cc3)n2)n2n1CC1(C2)OCCO1 | 1000 nM
O=c1c(-c2ccc(F)cc2)c(-c2ccnc(NCc3ccncc3)n2)n2n1CC1(C2)OCCO1 | 1000 nM
O=c1c(-c2ccc(F)cc2)c(-c2ccnc(Oc3ccccc3)n2)n2n1CC(N1CCNCC1)C2 (stereo not drawn) | 500 nM
COC[C@H](C)Nc1nccc(-c2c(-c3ccc(F)cc3)c(=O)n3n2CC2(C3)OCCCO2)n1 | 36 nM

Structure (SMILES) | IC50
O=c1c(-c2ccc(F)cc2)c(-c2ccnc(NCc3cccnc3)n2)n2n1CC1(C2)OCCO1 | 427 nM
Nc1ccc(CNc2nccc(-c3c(-c4ccc(F)cc4)c(=O)n4n3CC3(C4)OCCO3)n2)cc1 | 161 nM
O=c1c(-c2ccc(F)cc2)c(-c2ccnc(NCc3cccc(F)c3)n2)n2n1CC1(C2)OCCO1 | 13 nM
O=c1c(-c2ccc(F)cc2)c(-c2ccnc(NCc3ccc(F)cc3)n2)n2n1CC1(C2)OCCO1 | 290 nM
COC(=O)OC1Cn2c(-c3ccnc(Oc4ccccc4)n3)c(-c3ccc(F)cc3)c(=O)n2C1 (stereo not drawn) | 181 nM
Cc1cccc(CNc2nccc(-c3c(-c4ccc(F)cc4)c(=O)n4n3CC3(C4)OCCO3)n2)c1 | 40 nM
Nc1ccccc1CNc1nccc(-c2c(-c3ccc(F)cc3)c(=O)n3n2CC2(C3)OCCO2)n1 | 101 nM
C[C@H](Nc1nccc(-c2c(-c3ccc(F)cc3)c(=O)n3n2CC2(C3)OCCCO2)n1)c1ccccc1 | 12 nM
Cc1ccc(CNc2nccc(-c3c(-c4ccc(F)cc4)c(=O)n4n3CC3(C4)OCCO3)n2)cc1 | 293 nM
O=c1c(-c2ccc(F)cc2)c(-c2ccnc(Oc3ccccc3)n2)n2n1CC(N1CCCCC1)C2 (stereo not drawn) | 297 nM
O=c1c(-c2ccc(F)cc2)c(-c2ccnc(NCc3ccccc3F)n2)n2n1CC1(C2)OCCO1 | 8 nM
O=c1c(-c2ccc(F)cc2)c(-c2ccnc(NCc3ccccn3)n2)n2n1CC1(C2)OCCO1 | 148 nM
C[C@H](Nc1nccc(-c2c(-c3ccc(F)cc3)c(=O)n3n2CC2(C3)OCCO2)n1)C(C)(C)O | 9 nM
O=c1c(-c2ccc(F)cc2)c(-c2ccnc(Oc3ccccc3)n2)n2n1CC1(C2)OCCCO1 | 69 nM
COC[C@H](C)Nc1nccc(-c2c(-c3ccc(F)cc3)c(=O)n3n2CC(OC)C3)n1 (stereo partly drawn) | 13 nM
COCC(C)Nc1nccc(-c2c(-c3ccc(F)cc3)c(=O)n3n2CC(OC)C3)n1 (racemic) | 15 nM
COCC(C)Nc1nccc(-c2c(-c3ccc(F)cc3)c(=O)n3n2CC(OC)C3)n1 (single isomer, unassigned) | 20 nM
